Experimental data from the RNAGym collection of RNA variant scans (doi:10.1126/science.aae0568).
This sample holds only a part of the variants without activity.

B1: tRNA (parent)
chain: GUUCCGUUGGCGUAAUGGUAACGCGUCUCCCUCCUAAGGAGAAGACUGCGGGUUCGAGUCCCGUACGGAACG

Variants of: B1
Experiment: yeast fitness relative to wild type (ratio to wild type); higher = fitter; tRNA-Arg(CCU), competitive growth, 37 C, YPD
In short: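 Amplicons of the tRNA-Arg(CCU) gene were sequenced, 100-nucleotide paired-end, from the start population and from each end population of a pooled yeast competition. The competition, in six parallel replicates, lasted 24 hours in YPD at 37°C. Fitness relative to wild type was calculated from changes in genotype frequencies. Genotypes had to have ≥ 100 starting reads, and estimates < 0.5 were set to 0.5.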

Variant	yeast fitness
C46A C49U	0.958
C11U A36U C60A	≤ 0.5
A20G C46U	0.942
A14U A36U C62G	≤ 0.5
C31A C49G	0.64
U2C C29A G44C C46G C62A	≤ 0.5
G9A C62G	0.896
C11A C24G U47G	≤ 0.5
C30G G39C	0.579
C11A C22G C29G C61U C62A A70G	≤ 0.5
U28A A40C C46G	≤ 0.5
G10C U47C G67C	0.536
G9C U26G	0.684
U3C A57G	0.714
G6A C34U G39C	≤ 0.5
C4U U13C G25A C60A C62U	≤ 0.5
U3C C5G G38A	≤ 0.5
G25A A40C C55G C61A	≤ 0.5
U19G G44A C46G	0.946
U19C C55A	0.601
C22U A37C	0.593

Variant	yeast fitness
A15U U28A G68C	≤ 0.5
A21C G44C G50A A57G G68C	≤ 0.5
G23A C34A A43U U47C	0.577
A20U A42U U59A	0.59
C30G C46A C60A	≤ 0.5
U3G U7A G9A	≤ 0.5
G12A U16A	0.974
U2C G12A G18C C33U	0.561
G39C A40G	0.67
C30A C31G G39C	0.535
A14C C46U G67C	0.589
C11G C30U G67C	≤ 0.5
G23A C30U A37C A57C	≤ 0.5
C4A C30U A57G A65U	≤ 0.5
A20G C27G U35G	≤ 0.5
C4U C31U C55G U59A	0.546
G10C C22U C61U	0.518
C5U U16A G38A A42G U64G	≤ 0.5
C5G G17A C33U A37C A65C	≤ 0.5
G12C A20C U32A C33G	0.536
U7A C11U U16A G25A	≤ 0.5

Variant	yeast fitness
G6C U19C U32A A42C	≤ 0.5
U13A C27A A36G A42C	≤ 0.5
U3C U16C C30G C31G A37U G56C	≤ 0.5
A15C C33G A42C A45C	≤ 0.5
G9A C11U A15C A20G G48A C60G	0.662
C22A C31G G68A	≤ 0.5
C4A A20U C66U	≤ 0.5
U2A C5A C22G C24U G50C	≤ 0.5
C4G C29G C49U C60G	≤ 0.5
C24G A37U C55U G67C	≤ 0.5
A20U G25C A37G C60G C61G A70U	≤ 0.5
G9A C31U U53A	0.638
U8C A21U U32A C49U C55U	≤ 0.5
G44C A57U	0.554
U19G C30U C55U A57G	≤ 0.5
U2A U32A A69C	0.612
C5G A14U G25A C33A C61U	≤ 0.5
C5U C22U U35A A37U G67A	≤ 0.5
U8C C11A C30A	≤ 0.5
C24A G44C C49A C60U A69C	0.599
A14U G18C A69U	≤ 0.5

Variant	yeast fitness
U26G A45U G50A	0.535
C4A C27U A37G	0.566
U28A A37C	0.657
A21G C29A A69C	≤ 0.5
C49U A70G	1.07
U53A C62U A69U	≤ 0.5
A20C C60G C62U	≤ 0.5
A14C A15G A42G	0.738
A20G A42G	0.969
U2C U54A	0.612
G23C C24G C34G U64A G67A	≤ 0.5
A20U G23A C66U	0.55
G6A C24U A36C A43U A69U	≤ 0.5
A21G A70C	0.993
G44A C46U G58A	0.687
C24G C29G C33U	≤ 0.5
G12C G50A	0.736
C4U C11A A65C	0.538
C24U C33A G44C U47C	0.674
C31U C46U C49U	0.905
